Assay results reported in paper PMC12753540 (Investigational New Drugs, 2025).
Where “and” joins values, the source holds several entries; their conditions need not be identical. Identical values can stand only once. Marks after values point to notes of the source that are not given here.

Assays:
[1] = Phase 1 study: plasma pharmacokinetics, non-compartmental analysis; type: in vivo, human (Japanese patients); conditions: for tmax, Median (range) / Cmax / Vd/F / half-life: oral; for tmax, Median (range) / Cmax / Vd/F / half-life / Tmax: plasma; for Cmax / Vd/F / half-life / Tmax: human; for Vd/F: Arithmetic mean (SD); for half-life: t1/2, Arithmetic mean (SD); for Tmax: po, Median (range)
[2] = Phase 1 study: safety and tolerability; type: in vivo, human (Japanese patients with advanced solid tumors)
Procedure, shortened: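 Oral dosing was 240 mg BID on Days 1–7 (Cohort 1) or 160 mg BID on Days 1–14 (Cohort 2) of 28-day cycles, after a single dose on C0D1, using a rolling-6 escalation design. DLTs were assessed over Cycles 0 and 1. AEs were coded by MedDRA and graded by CTCAE v4.03. The TEAE window ran from first dose to 30 (+7) days after the last dose or discontinuation. Relatedness was judged by the investigator. Data were summarized descriptively for all patients who received ≥1 dose.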

[3] = system: advanced solid malignancies; test: Phase 1 study: antitumor activity; type: in vivo, human (Japanese patients); conditions: for Best overall response: Complete response / Best overall response: Partial response: confirmed; for Best overall response: Stable disease: maintained ≥ 7 weeks from Cycle 1 Day 1; for Median PFS: Kaplan-Meier, data cutoff May 25, 2023
Procedure, shortened: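 Oral twice-daily dosing on Days 1–7 of 28-day cycles, after a single oral dose on C0D1 (4-day Cycle 0). Tumors were imaged by CT or MRI at baseline, then by the same method every 8 weeks (±1 week) until progression, per RECIST 1.1. CR/PR needed confirmation ≥4 weeks later, and SD had to last ≥7 weeks from C1D1. ORR was limited to measurable disease, with Clopper-Pearson 95% CI; PFS by Kaplan–Meier.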

advanced solid tumors = conditions: monotherapy, cited from earlier work
[4] = cited from earlier work
[5] = system: advanced gastric cancer, metastatic melanoma, non-small-cell lung cancer; conditions: in combination with durvalumab; phase 2 studies; cited from earlier work
[6] = Multiple-dose administration, Cohort 1 240 mg BID (n = 6)
[7] = Multiple-dose administration, Cohort 2 160 mg BID (n = 6)
[8] = Single-dose administration, Cohort 1 240 mg (n = 6)
[9] = Single-dose administration, Cohort 2 160 mg (n = 6)
[10] = 160 mg, Single-dose administration, Cohort 2 160 mg (n = 6)
[11] = 240 mg, Single-dose administration, Cohort 1 240 mg (n = 6)
[12] = Cohort 1 240 mg BID (n = 6), Any grade
[13] = Cohort 2 160 mg BID (n = 6), Any grade

SMILES: C[C@@H]1COCCN1c1cc(C2([S@](C)(=N)=O)CC2)nc(-c2cc[nH]c3nccc2-3)n1 [ceralasertib]
- AUCss, Geometric mean (CV%) [1, 6]: 94,970 (20.38) ng x h/mL
- AUCss,last, Geometric mean (CV%) [1, 6]: 92,140 (20.55) ng x h/mL
- CLss/F, Arithmetic mean (SD) [1, 6]: 2.568 (0.4725) L/h
- Css,max, Geometric mean (CV%) [1, 6]: 11,970 (16.26) ng/mL
- tss,max, Median (range) ([1]; Multiple-dose administration, Cohort 1 240 mg BID (n = 6), Cycle 1 Day 7): 1.97 (0.95–2.83) h
- AUCss, Geometric mean (CV%) [1, 7]: 57,400 (17.41) ng x h/mL
- AUCss,last, Geometric mean (CV%) [1, 7]: 56,020 (17.05) ng x h/mL
- CLss/F, Arithmetic mean (SD) [1, 7]: 2.822 (0.4864) L/h
- Css,max, Geometric mean (CV%) [1, 7]: 8132 (16.01) ng/mL
- tss,max, Median (range) ([1]; Multiple-dose administration, Cohort 2 160 mg BID (n = 6), Cycle 1 Day 8): 1.87 (0.52–2.92) h
- AUC(0–12), Geometric mean (CV%) [1, 8]: 54,260 (12.8) ng x h/mL
- AUCinf, Geometric mean (CV%) [1, 8]: 102,800 (20.67) ng x h/mL
- AUClast, Geometric mean (CV%) [1, 8]: 100,700 (19.14) ng x h/mL
- CL/F, Arithmetic mean (SD) [1, 8]: 2.4 L/h and 2.375 (0.4926) L/h
- Vz/F, Arithmetic mean (SD) [1, 8]: 40.47 (7.307) L
- t1/2, Arithmetic mean (SD) [1, 8]: 12.24 (3.472) h
- tmax, Median (range) [1, 8]: 2.04 (1.98–3.97) h
- AUC(0–12), Geometric mean (CV%) [1, 9]: 39,160 (16.33) ng x h/mL
- AUCinf, Geometric mean (CV%) [1, 9]: 71,440 (29.19) ng x h/mL
- AUClast, Geometric mean (CV%) [1, 9]: 69,120 (25.54) ng x h/mL
- CL/F, Arithmetic mean (SD) [1, 9]: 2.3 L/h and 2.318 (0.6707) L/h
- Vz/F, Arithmetic mean (SD) [1, 9]: 43.03 (8.284) L
- tmax, Median (range) [1, 9]: 1.92 (0.85–2.13) h
- Cmax ([1]; 160 mg): 6550 ng/mL
- Vd/F ([1]; 160 mg, Vss/F, Multiple-dose administration, Cohort 2 160 mg BID (n = 6)): 35.3 L
- half-life [1, 10]: 13.9 h
- Cmax ([1]; 240 mg): 7670 ng/mL
- Vd/F ([1]; 240 mg, Vss/F, Multiple-dose administration, Cohort 1 240 mg BID (n = 6)): 33.8 L
- Vd/F ([1]; 240 mg, Vz/F, Single-dose administration, Cohort 1 240 mg (n = 6)): 40.5 L
- half-life [1, 11]: 12.2 h
- Tmax [1, 10]: 1.9 h
- Tmax [1, 11]: 2 h
- Accumulation of ceralasertib in plasma ([1]; multiple administrations at 160 mg or 240 mg): up to 1.8 fold
- Arithmetic mean TCP ([1]; range across both cohorts, multiple dosing): 0.82–0.94
- Dose proportionality of exposure ([1]; single and multiple dosing, 160 mg and 240 mg): A trend suggesting a dose-proportional increase in exposure
- Any DLT ([2]; Cohort 1 240 mg BID (n = 6)): 1 (16.7)* n (%)
- Any SAE ([2]; Cohort 1 240 mg BID (n = 6)): 0 n (%)
- Any SAE related to treatment ([2]; Cohort 1 240 mg BID (n = 6)): 0 n (%)
- Any SAE related to treatment, Grade ≥ 3 ([2]; Cohort 1 240 mg BID (n = 6)): 0 n (%)
- Any SAE, Grade ≥ 3 ([2]; Cohort 1 240 mg BID (n = 6)): 0 n (%)
- Any TEAE ([2]; Cohort 1 240 mg BID (n = 6)): 6 (100) n (%)
- Any TEAE leading to death ([2]; Cohort 1 240 mg BID (n = 6)): 0 n (%)
- Any TEAE leading to discontinuation of ceralasertib ([2]; Cohort 1 240 mg BID (n = 6)): 1 (16.7)* n (%)
- Any TEAE leading to discontinuation of ceralasertib, Related to treatment ([2]; Cohort 1 240 mg BID (n = 6)): 1 (16.7)* n (%)
- Any TEAE leading to dose interruption of ceralasertib ([2]; Cohort 1 240 mg BID (n = 6)): 0 n (%)
- Any TEAE leading to dose interruption of ceralasertib, Related to treatment ([2]; Cohort 1 240 mg BID (n = 6)): 0 n (%)
- Any TEAE leading to dose reduction of ceralasertib ([2]; Cohort 1 240 mg BID (n = 6)): 1 (16.7) n (%)
- Any TEAE leading to dose reduction of ceralasertib, Related to treatment ([2]; Cohort 1 240 mg BID (n = 6)): 1 (16.7) n (%)
- Any TEAE, Grade ≥ 3 ([2]; Cohort 1 240 mg BID (n = 6)): 1 (16.7)* n (%)
- Any TRAE ([2]; Cohort 1 240 mg BID (n = 6)): 5 (83.3) n (%)
- Any TRAE leading to death ([2]; Cohort 1 240 mg BID (n = 6)): 0 n (%)
- Any TRAE, Grade ≥ 3 ([2]; Cohort 1 240 mg BID (n = 6)): 1 (16.7)* n (%)
- TEAE: Anemia [2, 12]: 3 n (%)
- TEAE: Constipation [2, 12]: 2 n (%)
- TEAE: Nausea [2, 12]: 3 n (%)
- TEAE: Neutrophil count decreased [2, 12]: 2 n (%)
- TEAE: Platelet count decreased [2, 12]: 2 n (%)
- Any DLT ([2]; Cohort 2 160 mg BID (n = 6)): 1 (16.7)^† n (%)
- Any SAE ([2]; Cohort 2 160 mg BID (n = 6)): 2 (33.3) n (%)
- Any SAE related to treatment ([2]; Cohort 2 160 mg BID (n = 6)): 1 (16.7)^† n (%)
- Any SAE related to treatment, Grade ≥ 3 ([2]; Cohort 2 160 mg BID (n = 6)): 1 (16.7)^† n (%)
- Any SAE, Grade ≥ 3 ([2]; Cohort 2 160 mg BID (n = 6)): 2 (33.3) n (%)
- Any TEAE ([2]; Cohort 2 160 mg BID (n = 6)): 6 (100) n (%)
- Any TEAE leading to death ([2]; Cohort 2 160 mg BID (n = 6)): 0 n (%)
- Any TEAE leading to discontinuation of ceralasertib ([2]; Cohort 2 160 mg BID (n = 6)): 0 n (%)
- Any TEAE leading to discontinuation of ceralasertib, Related to treatment ([2]; Cohort 2 160 mg BID (n = 6)): 0 n (%)
- Any TEAE leading to dose interruption of ceralasertib ([2]; Cohort 2 160 mg BID (n = 6)): 1 (16.7)^† n (%)
- Any TEAE leading to dose interruption of ceralasertib, Related to treatment ([2]; Cohort 2 160 mg BID (n = 6)): 1 (16.7)^† n (%)
- Any TEAE leading to dose reduction of ceralasertib ([2]; Cohort 2 160 mg BID (n = 6)): 1 (16.7)^† n (%)
- Any TEAE leading to dose reduction of ceralasertib, Related to treatment ([2]; Cohort 2 160 mg BID (n = 6)): 1 (16.7)^† n (%)
- Any TEAE, Grade ≥ 3 ([2]; Cohort 2 160 mg BID (n = 6)): 2 (33.3) n (%)
- Any TRAE leading to death ([2]; Cohort 2 160 mg BID (n = 6)): 0 n (%)
- Any TRAE, Grade ≥ 3 ([2]; Cohort 2 160 mg BID (n = 6)): 1 (16.7)^† n (%)
- TEAE: Anemia [2, 13]: 4 n (%)
- TEAE: Nausea [2, 13]: 4 n (%)
- TEAE: Platelet count decreased [2, 13]: 4 n (%)
- TEAE: White blood cell count decreased [2, 13]: 3 n (%)
- Patients with grade ≥ 3 treatment-emergent adverse event ([2]; both cohorts, 12 patients treated): 3 patients
- Overall tolerability ([2]; monotherapy, both regimens): well tolerated with an acceptable safety profile
- Patients with low grade (grade ≤ 2) events only ([2]; of 12 patients enrolled): 9 patients
- Best overall response: Not evaluable ([3]; Cohort 1 240 mg BID (n = 6)): 1 (16.7) n (%)
- Best overall response: Not evaluable, No post-baseline assessment ([3]; Cohort 1 240 mg BID (n = 6)): 1 (16.7) n (%)
- Best overall response: Objective response ([3]; Cohort 1 240 mg BID (n = 6)): 0 n (%)
- Best overall response: Progressive disease ([3]; Cohort 1 240 mg BID (n = 6)): 3 n (%) and 3 (50.0) n (%)
- Best overall response: Complete response ([3]; Cohort 1 240 mg BID (n = 6)): 0 n (%)
- Best overall response: Partial response ([3]; Cohort 1 240 mg BID (n = 6)): 0 n (%)
- Best overall response: Stable disease ([3]; Cohort 1 240 mg BID (n = 6)): 2 n (%) and 2 (33.3) n (%)
- Median PFS ([3]; Cohort 1 240 mg BID): 2.1 months
- Best overall response: Not evaluable ([3]; Cohort 2 160 mg BID (n = 6)): 0 n (%)
- Best overall response: Not evaluable, No post-baseline assessment ([3]; Cohort 2 160 mg BID (n = 6)): 0 n (%)
- Best overall response: Objective response ([3]; Cohort 2 160 mg BID (n = 6)): 0 n (%)
- Best overall response: Progressive disease ([3]; Cohort 2 160 mg BID (n = 6)): 2 n (%) and 2 (33.3) n (%)
- Best overall response: Complete response ([3]; Cohort 2 160 mg BID (n = 6)): 0 n (%)
- Best overall response: Partial response ([3]; Cohort 2 160 mg BID (n = 6)): 0 n (%)
- Best overall response: Stable disease ([3]; Cohort 2 160 mg BID (n = 6)): 4 n (%) and 4 (66.7) n (%)
- Median PFS ([3]; Cohort 2 160 mg BID): 3.3 months
- Patients with best objective response of stable disease ([3]; both cohorts in total, 12 patients): 6 patients
- Disease control (evaluable patients) (advanced solid tumors; 39 of 66 evaluable patients): 59%
- Confirmed partial response (advanced solid tumors; 66 evaluable patients): 5 n
- Stable disease or unconfirmed PR (advanced solid tumors; 66 evaluable patients): 34 n
- Median tmax ([4]; Caucasian patients, PATRIOT study): 0.5 to 4 h
- Mean t1/2 after single dosing ([4]; PATRIOT studies, at higher doses): 11.2 to 12.8 h
- Objective response rates (ORR) [5]: 14 to 31%
